# Assay results: ChEMBL document CHEMBL3351795, “Discovery of Cathepsin S Inhibitor LY3000328 for the Treatment of Abdominal Aortic Aneurysm” (ACS Med Chem Lett, 2014)
# Activity calls are given as the source filed them. The calls are words filed in the database; no cut-off is given here.
# Legend:
# [1] = Volume of distribution in Beagle dog at 1 mg/kg, iv or 3 mg/kg, po; assay type: ADME, organism-based, Canis lupus familiaris; conditions: in vivo
# [2] = AUC (0 to 24 hrs) in 129SvEv mouse model of CaCl2-induced abdominal aortic aneurysm at 10 mg/kg dosed through oral gavage BID for 4 weeks with first dose given one day prior to surgery; assay type: ADME, organism-based, Abdomen; parameters: time < 24 hr, dose 10 mg/kg, route oral; conditions: in vivo
# [3] = AUC (0 to 24 hrs) in 129SvEv mouse model of CaCl2-induced abdominal aortic aneurysm at 30 mg/kg dosed through oral gavage BID for 4 weeks with first dose given one day prior to surgery; assay type: ADME, organism-based, Abdomen; parameters: time < 24 hr, dose 30 mg/kg, route oral; conditions: in vivo
# Cathepsin S [4] = target: Cathepsin S (Mus musculus, UniProt O70370); test: Inhibition of mouse cathepsin S using benzyloxycarbonyl-L-Leucyl-L-Arginine 4-Methyl-coumaryl-7-amide substrate by FRET assay
# Chain of Cathepsin S (Mus musculus, UniProt O70370) (O70370 whole entry): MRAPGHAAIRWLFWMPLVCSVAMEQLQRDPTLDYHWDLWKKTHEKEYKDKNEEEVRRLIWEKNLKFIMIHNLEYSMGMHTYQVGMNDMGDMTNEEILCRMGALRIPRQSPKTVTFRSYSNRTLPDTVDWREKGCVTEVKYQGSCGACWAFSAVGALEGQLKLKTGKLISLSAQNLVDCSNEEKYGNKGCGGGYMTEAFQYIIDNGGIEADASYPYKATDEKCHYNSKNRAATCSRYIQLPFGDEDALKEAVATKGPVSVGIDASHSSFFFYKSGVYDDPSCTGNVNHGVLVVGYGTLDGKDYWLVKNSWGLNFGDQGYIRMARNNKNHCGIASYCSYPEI
# [5] = Drug metabolism in human liver microsomes after 30 mins at 4 uM; assay type: ADME; conditions: read-out: Drug metabolism
# hERG = hERG (Homo sapiens, UniProt Q12809); test: Displacement of [3H]astemizole form human ERG expressed in HEK293 cell membranes at 100 uM; conditions: HEK293 cell membranes that express human ERG, probe [3H]astemizole
# Chain of hERG (Q12809 whole entry): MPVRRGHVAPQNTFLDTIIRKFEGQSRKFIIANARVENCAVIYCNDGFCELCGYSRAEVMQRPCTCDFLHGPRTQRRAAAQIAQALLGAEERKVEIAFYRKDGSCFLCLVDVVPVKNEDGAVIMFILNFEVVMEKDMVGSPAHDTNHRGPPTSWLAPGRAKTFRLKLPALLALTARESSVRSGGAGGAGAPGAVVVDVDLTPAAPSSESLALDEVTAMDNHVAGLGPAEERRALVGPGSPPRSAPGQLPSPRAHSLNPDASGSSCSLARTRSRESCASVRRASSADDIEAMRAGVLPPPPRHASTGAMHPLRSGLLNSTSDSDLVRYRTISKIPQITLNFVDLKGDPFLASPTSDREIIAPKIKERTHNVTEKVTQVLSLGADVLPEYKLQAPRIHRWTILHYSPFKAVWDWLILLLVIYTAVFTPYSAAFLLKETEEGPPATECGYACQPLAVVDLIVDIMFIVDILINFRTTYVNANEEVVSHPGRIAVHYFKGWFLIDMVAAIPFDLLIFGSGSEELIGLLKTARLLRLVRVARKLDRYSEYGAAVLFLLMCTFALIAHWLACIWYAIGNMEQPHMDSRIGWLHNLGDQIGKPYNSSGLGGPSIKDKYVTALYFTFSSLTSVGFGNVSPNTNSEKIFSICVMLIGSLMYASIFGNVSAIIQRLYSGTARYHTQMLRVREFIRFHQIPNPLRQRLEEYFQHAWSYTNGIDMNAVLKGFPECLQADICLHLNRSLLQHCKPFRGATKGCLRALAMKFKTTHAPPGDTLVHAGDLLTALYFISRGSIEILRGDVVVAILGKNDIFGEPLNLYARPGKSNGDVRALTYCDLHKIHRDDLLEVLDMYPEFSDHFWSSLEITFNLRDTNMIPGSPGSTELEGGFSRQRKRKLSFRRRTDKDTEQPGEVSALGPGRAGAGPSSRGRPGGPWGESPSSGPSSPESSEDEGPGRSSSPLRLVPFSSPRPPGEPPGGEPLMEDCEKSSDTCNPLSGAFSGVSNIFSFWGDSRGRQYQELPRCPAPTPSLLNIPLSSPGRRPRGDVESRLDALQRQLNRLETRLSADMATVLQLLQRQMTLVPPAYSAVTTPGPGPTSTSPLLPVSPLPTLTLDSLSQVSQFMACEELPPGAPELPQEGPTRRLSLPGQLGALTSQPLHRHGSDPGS
# [6] = AUC (0 to 24 hrs) in 129SvEv mouse model of CaCl2-induced abdominal aortic aneurysm at 1 mg/kg dosed through oral gavage BID for 4 weeks with first dose given one day prior to surgery; assay type: ADME, organism-based, Abdomen; parameters: time < 24 hr, dose 1 mg/kg, route oral; conditions: in vivo
# Mus musculus [7] = test: Inhibition of CaCl2-induced abdominal aortic aneurysm in 129SvEv mouse assessed as reduction in aortic diameter at 3 mg/kg dosed through oral gavage BID for 4 weeks with first dose given one day prior to surgery; assay type: functional; conditions: Abdomen
# CYP2D6 = CYP2D6 (Homo sapiens, UniProt P10635); test: Inhibition of CYP2D6 (unknown origin) using bufuralol substrate at 10 uM; assay type: ADME; conditions: probe bufuralol
# Chain of CYP2D6 (P10635 whole entry): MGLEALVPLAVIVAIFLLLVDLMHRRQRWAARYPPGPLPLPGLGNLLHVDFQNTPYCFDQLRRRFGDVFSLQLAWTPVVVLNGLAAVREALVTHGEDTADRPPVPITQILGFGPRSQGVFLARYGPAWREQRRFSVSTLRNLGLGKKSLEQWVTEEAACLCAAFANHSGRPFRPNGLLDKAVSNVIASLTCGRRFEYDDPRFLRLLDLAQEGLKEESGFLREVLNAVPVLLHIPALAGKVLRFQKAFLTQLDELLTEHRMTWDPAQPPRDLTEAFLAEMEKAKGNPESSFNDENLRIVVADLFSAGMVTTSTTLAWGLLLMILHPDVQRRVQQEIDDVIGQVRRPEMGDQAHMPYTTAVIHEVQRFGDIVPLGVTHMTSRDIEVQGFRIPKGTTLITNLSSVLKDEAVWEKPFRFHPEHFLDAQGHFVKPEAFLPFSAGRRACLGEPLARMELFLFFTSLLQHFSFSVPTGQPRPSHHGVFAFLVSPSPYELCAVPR
# Plasma [8] = test: Stability in rat plasma assessed as loss of parent compound after 30 mins; assay type: ADME, cell-free; conditions: 0.5 h
# Outline: (§1)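 Compound incubated in human or rat plasma for up to 30 min; loss of parent compound tested for statistical significance.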
# Mus musculus [9] = test: Inhibition of CaCl2-induced abdominal aortic aneurysm in 129SvEv mouse assessed as reduction in aortic diameter at 1 mg/kg dosed through oral gavage BID for 4 weeks with first dose given one day prior to surgery; assay type: functional; conditions: Abdomen
# [10] = Drug metabolism in dog liver microsomes after 30 mins at 4 uM; assay type: ADME, Canis lupus familiaris; conditions: read-out: Drug metabolism
# MDCK = test: Permeability from apical to basolateral side in MDCK cells at 2.5 uM incubated for 1 hr; assay type: ADME, cell-based, Canis lupus familiaris; conditions: dog
# Rattus norvegicus = species: Rattus norvegicus; test: Inhibition of rat cathepsin S G137C mutant using benzyloxycarbonyl-L-Leucyl-L-Arginine 4-Methyl-coumaryl-7-amide substrate by FRET assay
# Mus musculus [11] = test: Inhibition of CaCl2-induced abdominal aortic aneurysm in 129SvEv mouse assessed as reduction in aortic diameter at 10 mg/kg dosed through oral gavage BID for 4 weeks with first dose given one day prior to surgery; assay type: functional; conditions: Abdomen
# [12] = Drug metabolism in rat liver microsomes after 30 mins at 4 uM; assay type: ADME; conditions: read-out: Drug metabolism
# CYP2C9 = CYP2C9 (Homo sapiens, UniProt P11712); test: Inhibition of CYP2C9 (unknown origin) using diclofenac substrate at 10 uM; assay type: ADME; conditions: probe diclofenac
# Chain of CYP2C9 (P11712 whole entry): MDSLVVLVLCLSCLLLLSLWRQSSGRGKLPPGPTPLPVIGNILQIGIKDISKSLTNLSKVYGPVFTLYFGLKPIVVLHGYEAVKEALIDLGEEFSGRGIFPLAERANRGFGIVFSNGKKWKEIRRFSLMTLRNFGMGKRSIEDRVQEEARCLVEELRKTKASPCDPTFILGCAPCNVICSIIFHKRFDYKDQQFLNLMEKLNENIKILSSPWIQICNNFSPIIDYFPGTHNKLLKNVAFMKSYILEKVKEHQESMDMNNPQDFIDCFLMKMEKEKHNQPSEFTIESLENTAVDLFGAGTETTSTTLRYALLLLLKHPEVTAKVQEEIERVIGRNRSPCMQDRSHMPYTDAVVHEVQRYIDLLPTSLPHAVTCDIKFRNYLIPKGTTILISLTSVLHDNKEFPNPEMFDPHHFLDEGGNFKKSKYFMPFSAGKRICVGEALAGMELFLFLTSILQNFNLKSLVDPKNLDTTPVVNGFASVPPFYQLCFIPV
# [13] = Dissociation constant, basic pKa of the compound; assay type: physicochemical
# Mus musculus [14] = test: Inhibition of CaCl2-induced abdominal aortic aneurysm in 129SvEv mouse assessed as reduction in aortic diameter at 30 mg/kg dosed through oral gavage BID for 4 weeks with first dose given one day prior to surgery; assay type: functional; conditions: Abdomen
# [15] = Lipophilicity, log D of the compound at pH 4.0; assay type: physicochemical; conditions: buffer
# [16] = Lipophilicity, log P of the compound; assay type: physicochemical; conditions: octanol/water
# [17] = Clearance in Beagle dog at 1 mg/kg, iv or 3 mg/kg, po; assay type: ADME, organism-based, Canis lupus familiaris; conditions: in vivo
# [18] = Drug metabolism in mouse liver microsomes after 30 mins at 4 uM; assay type: ADME; conditions: read-out: Drug metabolism
# [19] = Solubility in simulated gastric fluid; assay type: ADME
# [20] = AUC (0 to 24 hrs) in 129SvEv mouse model of CaCl2-induced abdominal aortic aneurysm at 3 mg/kg dosed through oral gavage BID for 4 weeks with first dose given one day prior to surgery; assay type: ADME, organism-based, Abdomen; parameters: time < 24 hr, dose 3 mg/kg, route oral; conditions: in vivo
# Mus musculus [21] = test: Inhibition of CaCl2-induced abdominal aortic aneurysm in 129SvEv mouse assessed as reduction in aortic diameter at 1 to 30 mg/kg dosed through oral gavage BID for 4 weeks with first dose given one day prior to surgery; assay type: functional, organism-based; conditions: Abdomen
# Plasma [22] = test: Stability in human plasma assessed as loss of parent compound after 30 mins; assay type: ADME, cell-free; conditions: 0.5 h; outline: as §1
# Cathepsin S [23] = target: Cathepsin S (Homo sapiens, UniProt P25774); test: Inhibition of human cathepsin S using benzyloxycarbonyl-L-Leucyl-L-Arginine 4-Methyl-coumaryl-7-amide substrate by FRET assay
# Chain of Cathepsin S (Homo sapiens, UniProt P25774) (P25774 whole entry): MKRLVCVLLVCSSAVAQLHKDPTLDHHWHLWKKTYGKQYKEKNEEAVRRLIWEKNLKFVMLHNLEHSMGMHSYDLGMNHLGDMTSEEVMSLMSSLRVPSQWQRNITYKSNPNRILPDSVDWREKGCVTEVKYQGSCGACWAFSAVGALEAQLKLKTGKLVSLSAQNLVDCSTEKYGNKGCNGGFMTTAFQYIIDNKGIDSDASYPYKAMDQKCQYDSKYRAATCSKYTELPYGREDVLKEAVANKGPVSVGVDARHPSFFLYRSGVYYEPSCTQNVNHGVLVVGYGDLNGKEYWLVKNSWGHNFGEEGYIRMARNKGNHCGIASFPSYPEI
# [24] = Oral bioavailability in Beagle dog at 3 mg/kg; assay type: ADME, organism-based, Canis lupus familiaris; conditions: in vivo
# CYP3A4 = CYP3A4 (Homo sapiens, UniProt P08684); test: Inhibition of CYP3A4 (unknown origin) using midazolam substrate at 10 uM; assay type: ADME; conditions: probe midazolam
# Chain of CYP3A4 (P08684 whole entry): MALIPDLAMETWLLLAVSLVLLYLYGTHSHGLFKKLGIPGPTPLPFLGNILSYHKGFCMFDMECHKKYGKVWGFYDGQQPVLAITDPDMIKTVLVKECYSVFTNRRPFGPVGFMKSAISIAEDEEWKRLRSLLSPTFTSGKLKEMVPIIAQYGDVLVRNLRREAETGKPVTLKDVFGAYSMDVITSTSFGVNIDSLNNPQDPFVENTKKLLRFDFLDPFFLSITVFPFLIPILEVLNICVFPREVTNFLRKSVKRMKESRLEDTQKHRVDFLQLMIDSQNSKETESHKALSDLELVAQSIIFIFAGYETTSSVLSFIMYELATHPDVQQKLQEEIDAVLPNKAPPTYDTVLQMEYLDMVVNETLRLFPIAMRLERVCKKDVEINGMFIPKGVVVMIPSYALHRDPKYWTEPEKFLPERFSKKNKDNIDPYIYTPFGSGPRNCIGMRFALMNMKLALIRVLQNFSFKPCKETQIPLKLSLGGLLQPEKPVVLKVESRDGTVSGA
# Procathepsin L = Procathepsin L (Homo sapiens, UniProt P07711); test: Inhibition of human cathepsin L using benzyloxycarbonyl-L-Leucyl-L-Arginine 4-Methyl-coumaryl-7-amide substrate by FRET assay
# Chain of Procathepsin L (P07711 whole entry): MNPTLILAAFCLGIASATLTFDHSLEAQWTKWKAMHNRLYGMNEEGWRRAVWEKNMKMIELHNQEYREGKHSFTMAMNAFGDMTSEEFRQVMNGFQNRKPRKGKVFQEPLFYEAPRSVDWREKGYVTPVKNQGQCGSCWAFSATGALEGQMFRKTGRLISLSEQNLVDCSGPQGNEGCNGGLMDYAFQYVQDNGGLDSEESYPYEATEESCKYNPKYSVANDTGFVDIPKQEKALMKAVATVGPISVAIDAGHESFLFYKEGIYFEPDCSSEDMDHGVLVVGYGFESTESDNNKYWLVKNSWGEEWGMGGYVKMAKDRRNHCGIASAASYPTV
Structure (SMILES),Vd [1],IC50 (Cathepsin S [4]),"metabolised at 0.5 h, 4 µM [5]",inhibition at 10 µM (CYP2D6),"metabolised at 0.5 h, 4 µM [10]",permeability (MDCK),inhibition (Rattus norvegicus),"metabolised at 0.5 h, 4 µM [12]",inhibition at 10 µM (CYP2C9),pKa [13],logD [15],logP [16],clearance [17],"metabolised at 0.5 h, 4 µM [18]",solubility [19],IC50 (Cathepsin S [23]),bioavailability [24],inhibition at 10 µM (CYP3A4),inhibition (Mus musculus [21]),other results
CNC(=O)O[C@H]1COc2ccc(N3CCN(C4COC4)CC3)cc2[C@@H]1NC(=O)c1ccc(F)cc1,< 1 L/kg,1.67 nM,< 20%,< 15%,< 20%,> 4%,inactive,< 20%,< 15%,5.11,1,2.24,< 4 mL/min/kg,< 20%,1440 µg/mL,7.7 nM,> 75%,< 15%,Dose-dependent effect,AUC(0-t) at 24 h [2]: 5880 ng·h/mL; AUC(0-t) at 24 h [3]: 35400 ng·h/mL; inhibition at 100 µM (hERG): 6%; AUC(0-t) at 24 h [6]: 756 ng·h/mL; inhibition in vivo at 3 mg/kg (Mus musculus [7]): 83%; Stability (Plasma [8]): Stable; inhibition in vivo at 1 mg/kg (Mus musculus [9]): 58%; inhibition in vivo at 10 mg/kg (Mus musculus [11]): 87%; inhibition in vivo at 30 mg/kg (Mus musculus [14]): 87%; AUC(0-t) at 24 h [20]: 2330 ng·h/mL; Stability (Plasma [22]): Stable
CN1CCN(C(=O)Nc2ccc3c(c2)C(NC(=O)c2ccccc2)CCC3)CC1 (centres undefined),,2780 nM,,,,,inactive,,,,,,,,,1290 nM,,,,

# Further lines, with some results ahead:
Vd [1],IC50 (Cathepsin S [4]),"metabolised at 0.5 h, 4 µM [5]",inhibition at 10 µM (CYP2D6),"metabolised at 0.5 h, 4 µM [10]",permeability (MDCK),inhibition (Rattus norvegicus),"metabolised at 0.5 h, 4 µM [12]",inhibition at 10 µM (CYP2C9),pKa [13],logD [15],logP [16],clearance [17],"metabolised at 0.5 h, 4 µM [18]",solubility [19],IC50 (Cathepsin S [23]),bioavailability [24],inhibition at 10 µM (CYP3A4),Structure (SMILES),inhibition (Mus musculus [21]),other results
,1570 nM,,,,,inactive,,,,,,,,,1170 nM,,,O=C(N[C@@H]1CCCc2ccc(/N=C/N3CCCCCC3)cc21)c1ccc(Br)cc1,,IC50 (Procathepsin L): > 100000 nM
,3930 nM,,,,,inactive,,,,,,,,,4000 nM,,,CN1CCN(c2ccc3c(c2)C(NC(=O)c2ccccc2)CCC3)CC1 (centres undefined),,
< 1 L/kg,3.91 nM,< 20%,< 15%,< 20%,> 4%,inactive,< 20%,< 15%,5,1.2,2.24,< 4 mL/min/kg,< 20%,1130 µg/mL,12.4 nM,> 75%,< 15%,CNC(=O)O[C@H]1CCc2ccc(N3CCN(C4COC4)CC3)cc2[C@@H]1NC(=O)c1ccc(F)cc1,Dose-dependent effect,
